Assay outcomes: PubChem, several laboratories
STAT1 blocker: reduces IFN-gamma driven STAT1 reporter signal; 200,000 compounds, 0.35% hits; AID 920; NIH 3T3 STAT1-luciferase reporter, luminescence; inhibition, % at 5.5 µM;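 active = inhibition above a set limit, the mean inhibition across all tested compounds plus 3 SD, cut at about 34% in these data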;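 also: 0% = IFN-gamma with DMSO and 100% = IFN-gamma with 300 µM nifuroxazide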
STAT3 act: activators of IL-6 induced STAT3 signaling | U3A cells, IL-6 STAT3-luciferase reporter, luminescence; 100% = signal with IL-6 EC80 alone | activation (% of control), % at 5.6 µM | 190,000 compounds, 0.91% hits | AID 871;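 active = activation above the screen-wide mean of compound activation plus 3 SD, cut at about 130% in these data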;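 also: 0% = background luminescence of wells with medium and substrate only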
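Material: human STAT1-deficient U3A cells with stable STAT3-luciferase reporter / Probe or stimulus: IL-6 stimulus at 33 ng/mL final / Schedule: 1 h compound pre-exposure, 6 h IL-6 stimulation, 37 °C / Technique: luminescence / Read-out basis: percent of IL-6-only median luminescence / Control set: IL-6-only high control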
STAT1 act: STAT1 signaling activation; 200,000 compounds, 2.6% hits; NIH 3T3 STAT1-luciferase reporter, IFN-gamma, luminescence; 100% = IFN-gamma alone, no compound; AID 932; activation (% of control), % at 5.5 µM;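 active = activation above the screen-wide mean activation plus 3 SD, cut at about 130% in these data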;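 also: raw ratio to IFN-gamma control signal so 100% means no change and 0% no light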
APP 5'UTR act: activates APP 5'UTR luciferase reporter. SH-SY5Y APP 5'UTR luciferase reporter, luminescence; zero percent = DMSO vehicle wells. activation, % at 2 µM. 190,000 compounds, 1% hits;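 active = activation above a set limit, based on mean plus 3 SD of controls, cut at about 140% in these data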
STAT3 blocker: STAT3 signaling inhibition; U3A cells, IL-6 STAT3-luciferase reporter, luminescence; host cell line lacks STAT1; inhibition, % at 5.5 µM; 190,000 compounds, 0.89% hits;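 active = inhibition above the mean inhibition across all screened compounds plus 3 SD, cut at about 44% in these data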;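 also: 0% = DMSO only wells and 100% = 100 µM nifuroxazide control wells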
NF-kB neuron act: NF-kB expression increase, human neuronal cells | fold change at 12.5 µM | AID 1239 | 190,000 compounds, 1.6% hits | NF-kB reporter expression; active compounds read high; in the data active = fold change above about 3.3
* marks the source's active call; other numbers are inactive results; . = no result shown. Compounds with a hit are over-represented: about 5.1% of the library has one in this group of screens.

SMILES | STAT1 blocker | STAT3 act | STAT1 act | APP 5'UTR act | STAT3 blocker | NF-kB neuron act
COc1ccc(-c2csc(N(C)C(=O)c3cccs3)n2)cc1 | -36 | 92 | 131* | 73 | 13 | 1.5
COc1cc(OC)cc(C(=O)NCCCN2CCN(CCCNC(=O)c3cc(OC)cc(OC)c3)CC2)c1 | 2 | 108 | 99 | 8 | -13 | 0.91
O=C(Nc1nc2ccccc2[nH]1)c1ccc(Br)o1 | -49 | 123 | 144* | 91 | -27 | 3.6*
O=C(Nc1ccc(-c2cn3ccsc3n2)cc1)C1CCCC1 | -25 | 74 | 123 | 127 | 34 | 4*
Clc1ccc2oc(-c3ccccc3)nc2c1 | -34 | 117 | 128 | -8 | -20 | 2.1
CN(C)CCNC(NC(=O)c1cccs1)C(Cl)(Cl)Cl (configuration not stated) | -2 | 102 | 102 | 1 | -4 | 1.1
O=C(c1ccc(F)cc1)N1CCN(c2ncccn2)CC1 | -12 | 100 | 112 | 7 | 0 | 0.95
Cc1cccc(-c2noc(CSc3ccccc3)n2)c1 | -49 | 105 | 145* | 63 | -1 | 2.8
O=C(COC(=O)c1cccnc1Cl)c1ccccc1 | -33 | 103 | 130* | 0 | 1 | 1.3
COCc1cc(C(C)=O)ccc1OCC(=O)Nc1ccc(NC(C)=O)cc1 | 3 | 105 | 96 | 16 | -1 | .
Cc1cc(C(=O)COC(=O)c2ccc(N)c([N+](=O)[O-])c2)c(C)n1-c1ccc2c(c1)OCO2 | 16 | 81 | 86 | -3 | 24 | 0.86
COC(=O)Cc1cc(=O)[nH]c(/N=C(\N)Nc2ccc(C(C)C)cc2)n1 | 8 | 86 | 91 | 12 | 18 | 0.85
COc1ccc(NC(=O)c2csc3c2CCCC3)cc1 | -47 | 94 | 142* | 159* | 10 | 7.3*
CN(C)c1oc(/C=C/c2ccccc2)nc1C#N | -41 | 103 | 138* | 62 | -9 | 2.1
COc1ccc(N(C(=O)c2ccccc2)S(=O)(=O)c2cccs2)cc1 | 12 | 107 | 87 | 2 | 4 | 0.97
CCC(=O)Nc1ccc(-c2cc3ccccc3oc2=O)cc1 | -48 | 88 | 143* | -17 | 19 | 2.6
COc1ccccc1-c1nc(NC(C)=O)n[nH]1 | 12 | 159* | 89 | 0 | -65 | 1.1
COc1ccc(CNC(=O)CSCc2ccccc2Cl)cc1 | -19 | 101 | 117 | 35 | 0 | 1.6
CC(=O)c1ccc(N2Cc3ccccc3C2=NC(=O)c2cccs2)cc1 | -39 | 65 | 135* | 86 | 43 | 3
CCOC(=O)C(C)N1C(=O)S/C(=C/c2cc(C)n(-c3ccccn3)c2C)C1=O (configuration not stated) | -26 | 113 | 126 | 140* | -14 | 1.8
Cc1cc(NCCCN2CCOCC2)n2nc(C)c(-c3ccccc3)c2n1 | 10 | 110 | 91 | 4 | -10 | 1
CCOC(=O)c1sc(NC(=O)Nc2ccc(Cl)cc2)cc1C | -3 | 96 | 103 | 38 | 11 | 1.3
O=c1c2c3c(sc2nc2n1CCCCC2)CCC3 | -6 | 116 | 105 | 8 | -12 | 1.6
CN(Cc1ccccc1)S(=O)(=O)c1ccc(Cl)c(C(=O)NCCc2ccccn2)c1 | 5 | 111 | 96 | 20 | -13 | 0.82
Cc1ccc2c(c1)C(=O)C(=O)N2CCOc1ccccc1 | -27 | 95 | 123 | -79 | 9 | 3.6*
SMILES | STAT1 blocker | STAT3 act | STAT1 act | APP 5'UTR act | STAT3 blocker | NF-kB neuron act
N#Cc1cc2c(nc1SCc1ccncc1)CCC2 | -41 | 94 | 138* | 48 | 10 | 1.6
COCCCN=C1NN=C(c2cc(C)n(Cc3ccco3)c2C)CS1 | -26 | 98 | 123 | -94 | 3 | 1.8
CC(C)(C)C(=O)Nc1cc2nn(-c3ccccc3)nc2cc1Cl | 83* | 15 | 24 | 9 | 104* | 0.17
CS(=O)(=O)Nc1ccccc1C(=O)N1CCN(c2ccccc2)CC1 | 0 | 99 | 100 | 4 | 7 | 1
Cc1ccc2nc3sc(C(=O)N4CCOCC4)c(N)c3cc2c1 | 50* | 29 | 54 | 192* | 90* | 1.6
O=C(Nc1ccccc1)Nc1ccc(Br)cc1F | -33 | 89 | 130* | 81 | 12 | 1.8
